Measurements reported in the EternaBench riboswitch data.

System: MS2 coat protein
Assay: apparent Kd, MS2 coat protein; higher = weaker binding; RNA-MaP array; FMN 200 µM where present
Procedure, shortened: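 Two titrations, one without ligand and one with constant ligand, were run with SNAP-549-labelled MS2 coat protein from 0.7 or 1.5 nM, doubling to 3 µM. The targets were designs transcribed by stalled E. coli RNA polymerase on Illumina sequencing-chip clusters, in 100 mM Tris-HCl pH 7.5, 80 mM KCl, 4 mM MgCl2, BSA, DTT, yeast tRNA and Tween-20. The apparent Kd is the median of filtered per-cluster binding-curve fits, with green signal normalised to red-channel RNA signal and control-cluster median Fmax.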

[1] = designed as: OFF switch for flavin mononucleotide, no ligand
[2] = ligand present: flavin mononucleotide, designed as: OFF switch for flavin mononucleotide
[3] = designed as: ON switch for flavin mononucleotide, no ligand
[4] = ligand present: flavin mononucleotide, designed as: ON switch for flavin mononucleotide

Sequence | apparent Kd [1] [nM] | apparent Kd [2] [nM] | apparent Kd [3] [nM] | apparent Kd [4] [nM]
UGAUCUUUUGUUAGGAUAUGCUGGCUGAAAAGUCAGCAGAAGGGACAUGAGGAUCACCCAUGUUCUCUCUUUUU | 9.66 | 13.6 | – | –
GUCGAUCACCAGAAGGACAUGAGGAUCACCCAUGUAGGAUAUGGGUAAGACGUCACAUUGGCGUGCAAACGUUUGCGUUCGUAC | – | – | 11.9 | 6.42
UUGAUAAGGAGAGGAUAUUGACAUGAGGAUCACCCAUGUACAUGGGAGUAUUUACUGAAUUCUUACGAGAAGGCUUACAUAUUU | 165 | 115 | – | –
CUCAGACAUGAGGAUCACCCAUGUGAGGAUAUGAUGCAGCAGUGGUCUACGCUGUGCAUCAGAAGGCACAUGUG | 36.5 | 12.5 | – | –
AAUAAAUAUAAAUUUUAUUUGUCGUAGGAUAUGGGUGACAUGAGGAUCACCCAUGUUGCAGACGACCAGAAGGGCGGCGGAUAU | – | – | 117 | 23.2
AGCCAACAUGAGGAUCACCCAUGUCUACAGGAUUAAGGAUAUGGGCAGGACUUCCCUGCACUAGAAGGUGAUCCAA | – | – | 28.9 | 251
UGAGCGCACGAGAAGGGCGGGUUCACGGGCUCCUGACGAGACAUGAGGAUCACCCAUGUAACCACGCAGGAUAUCGACCGGAUC | 20.9 | 141 | – | –
CGUGUGUGAACAGGAUAUUGGAACGUACCUCGCCACAUGAGGAUCACCCAUGUCGUUGCUCACGCCAAGAAGGGUUUACGCCUA | – | – | 248 | 226
UGAUCUAUGUAGAAGGCCCAUAUCUAUAUUUAGGGAGGAUAUACAUGAGGAUCACCCAUGUAUAGAGCGGGUGGACCCGUCACC | 26.7 | 62.1 | – | –
CUAUCUUGCAAGGAUAUGCAAUUUAUUAUUUAUGCAGAAGGUGCUACAUGAGGAUCACCCAUGUUUCUGGGUUU | 134 | 257 | – | –
AAACACGGACAUGAGGAUCACCCAUGUGGCGAAAGCCUUGGGAGAAGGCCGAUAGCAAAGCUAUCGGAGGAUAUUCAUACCGUG | – | – | 1200 | 61
CUUGAUCUUGUCAGGAUAUACCUGCCUAGUUGGAGGUAGAAGGGACAUGAGGAUCACCCAUGUAGCCAACCGAC | 16.9 | 19.2 | – | –
UGUGCGUUGAUCUUCGAUCGGAGUACAUGAGGAUCACCCAUGUAGGAUAUUCAAAGACGCAGAUAGAAGAAGGACAUCGGUUUC | 10.6 | 9.43 | – | –
UCCACUGCUGAGAAGGGAUACGUUUGGGUCGCAUCAGGAUAUCGAUACAGUGCAGCAUGAGGACAUGAGGAUCACCCAUGUGUG | – | – | 140 | 29.5
GCCGUUAAAGGAUAUACAUGAGGAUCACCCAUGUCGGUAUAAAAUUUACCGCCUCCCUGUAGAAGGUUAAGGCA | 15.6 | 19.8 | – | –
GGAUAGGACAGAGGAUAUACGUGCUAGAGAUACUAGCAAAAUUUCCUCACAUGAGGAUCACCCAUGUAGAAGGCUGUCCUGUCG | 17.1 | 354 | – | –
ACCAUUUACUAAUUAUCUAUACAUGAGGAUCACCCAUGUUAAGAGGAUAUCAUCGUGAAACACGAUGAGAAGGCUUAGCAUUCG | 54.5 | 187 | – | –
UGGUUGCGAGUAGGAUAUGGUGUUUUUGUUUGGUUAGAAGGGUUCGUGAUUGUGACAUGAGGAUCACCCAUGUGUGUUGUUGUU | – | – | 63.6 | 70.5
AAUACUACAGGAUAUACAUGGGUGAUCCUCAUGUCCCUUCUACAUGAGGAUCACCCAUGUAGAAGGGUAGUACA | 13.4 | 8.3 | – | –
GCACGGCAUGUAGGAUAUCGAGCGCCGGGCGCUCGAGAAGGACAUGAGGAUCACCCAUGUAUUCUCAGUGAGAGAGUGCUGUGC | 36.1 | 55.9 | – | –
AUGGUUGUCGUAGGAUAUGUAGGAUAUUCCUACAUGAGGAUCACCCAUGUUCGCAUGGAAGAAGGACAGAAGGACGAUGACCAA | – | – | 531 | 21.1
AAACAUGUCCGAGGAUAUCUGAGAUCAUUUUCAAGAGAAGGCGGACAUGAGGAUCACCCAUGUCUCUCCUCAUCAACUCCAAAU | 18.8 | 136 | – | –
UCGAUCGGAGGAUAUACUAAUACAACUACUGAAGUGUCAAAACAUGAGGAUCACCCAUGUAGAAGGCCGAUAUA | 21.8 | 24.3 | – | –
GCUUGUGAAGGAUAUACUGGAGGAGUGCGAUAGAAGCACGAACAUGAGGAUCACCCAUGUAGAAGGUCAGGCGU | 24.4 | 29.1 | – | –
CUUUAGUAAGGAUAUCAGCUUAGGAGGUUGGUAAUGAGAGCUGAGAAGGUACAUGAGGAUCACCCAUGUUAGUU | 17.3 | 19.7 | – | –
GCGUUGUACGAGAAGGCCAAUACAUGAGGAUCACCCAUGUUAAGUUGUUUUGGAGGAUAUCGAUCACUUACAAUAAUGCAACGC | 7.23 | 6.31 | – | –
UGUAUGGACAGAGGAUAUGCCGAUAGGAUUUACUAUCGAAGAAUCCUCACAUGAGGAUCACCCAUGUAGAAGGCUGUCCAUACU | 8.14 | 38.4 | – | –
UUGGUUGUCGUAGGAUAUGUAGGAUAUUCCUACAUGAGGAUCACCCAUGUUAGCAUGGAAGAAGGACAGAAGGACGAUGACCAU | – | – | 1010 | 16.9

Sequence | apparent Kd [1] [nM] | apparent Kd [2] [nM] | apparent Kd [3] [nM] | apparent Kd [4] [nM]
CUGGUGUGAGGAUAUCAAAGACCUCGGUAAAGAACCGAGGAUGAGAAGGCACAUGAGGAUCACCCAUGUAACAA | 23.3 | 32.9 | – | –
CUGUGUCCGCAGGAUAUGUUAUCCUGAAGGAUCACAGAAGGGCGGACAUGAGGAUCACCCAUGUGAGCCAAAGA | 16.2 | 17.3 | – | –
ACUUAAAUACCCAAAAGUCGGGCGGAGGAUAUGGAGCUUCCACCACAUGAGGAUCACCCAUGUCUUCAGAAGGCCGCCCUUGGG | – | – | 89.6 | 8.79
AUAUCCAAUCAAGGAUAUGUAUUAAAGAUUUGAAAACAUGAGGAUCACCCAUGUAUAUGGUGGGAACAGAAGGUGAAUAAGUAA | 140 | 164 | – | –
CCACGAGACUAAGGAUAUGGAGUGUCAACAUAAAACAUGAGGAUCACCCAUGUAAAGAGUACAAUUCAGAAGGUAGAGACGUGG | – | – | 21.9 | 21.5
CGCUAAGAUGGGUCUAAUGGACCAUAGGAUAUGCUUGUACAUGAGGAUCACCCAUGUAAUAUUGUGCAGAAGGGUGGAUUUGCG | – | – | 26.4 | 19.6
GUCAGCUCGUGAGGAUAUACAACACUGCGUCGGCAGUGUAUUAAGAUCACAUGAGGAUCACCCAUGUAGAAGGCACGAGCUGAU | 13.4 | 223 | – | –
GAGAUCAUCACAGGAUAUGCAUUCCAUAAGUGGGCAGAAGGGUGAGAUUCAAGUGGACAUGAGGAUCACCCAUGUAUACUGCCU | – | – | 33.1 | 17.3
CAGGUUAGAGGAUAUACGUAGGUACAGAUCUGUGUGUUUCUACAUGAGGAUCACCCAUGUAGAAGGCUAUCCUG | 25.6 | 20 | – | –
AUAAUUUUAUAUAUCUUUUUAAUCAGAAGGCAUAACAUGAGGAUCACCCAUGUAUAUUAUAGUUAUGAGGAUAUGAUUUGGUUA | 8.94 | 11.3 | – | –
UGAAAUCAUGUAGGAUAUGCAUGGCGAAGCUACGCAGAAGGACAUGAGGAUCACCCAUGUUAUAGCUACCCAGUUAGGUGGCAA | 145 | 157 | – | –
UUUUAACAUGAGGAUCACCCAUGUGAGGAUAUCGAAAUUUAUAUUAAUAUUAAUUUAUCGAGAAGGCACAUUUU | 107 | 133 | – | –
AUCCUACAUGAGGAUCACCCAUGUAAGGAUAUGCGGCGACGAGAUUGUCUAUACGGCCGCAGAAGGUACCCGGG | 16.1 | 18.6 | – | –
CAGCGAUAGCUGAACAAUCUAUCACAGGAUAUUCAUAAAACAUGAGGAUCACCCAUGUGAAAUUGGGAGAAGGGUGAUAGAUUG | – | – | 10.8 | 5.04
GGAUGACAAAGUCAUCCAAUUCGAACAUGAGGAUCACCCAUGUAGGAUAUGCUUCUCAAAGAGAAGCAGAAGGACAUGUGCCUU | 29.5 | 215 | – | –
UCCACUGCUGAGAAGGGAUACGGCUGGGUCGCAUCAGGAUAUCGAUACAGUGCAGCAUGAGGACAUGAGGAUCACCCAUGUGUG | – | – | 81 | 27
AGGGUAGUAGGAUAUACAUGAGGAUCACCCAUGUUUCCAUUGCGUGACUGGUCCUAGUGUAGAAGGGCUAGCAC | 18.6 | 17.6 | – | –
GGAUAGGACAGAGGAUAUACGUGCUAGAGAUACUAGCAAAAUUUCCUCACAUGAGGAUCACCCAUGUAGAAGGCUAUCCUAUCG | 6.34 | 31.9 | – | –
AAGCUAACCACAGGAUAUCCACAUGAGGAUCACCCAUGUUGCUGAAGAGCAGGAGAAGGGUGGUGGGCAGAGUGCGCUGUCGUG | – | – | 53.5 | 8.75
CAAAAGCUAGGAUAUACGUCAAAGGGCCCGAUCGCUCUCGGACAUGAGGAUCACCCAUGUAGAAGGAGCGCACU | 14.4 | 16.8 | – | –
GUGGUCAGACAUGAGGAUCACCCAUGUGGAAUAAAUAAGGAGAAGGAUAUAGAAUAUAGGAUAUACUAGAAGGUCUGGUUGGUG | – | – | 67.3 | 73.1
UGGCUGAGUCGAGGAUAUGAUCUUCAUAUAUAUACAUGAGGAUCACCCAUGUAUAAUUACAUGGAUCAGAAGGCGACUCAGCCU | – | – | 29.4 | 9.47
AUAGACAUACAGCCACAUGAGGAUCACCCAUGUACGCUGACGAGAAGGGUCAGCUAGCAGAGGUGACAGGAUAUCGGACAUGAA | – | – | 149 | 89
ACUUUACGAGGAUAUACUGUCGGGCCUCGGGCGUCCCUGCGACAUGAGGAUCACCCAUGUAGAAGGCGUUUACU | 20.6 | 35.2 | – | –
UGAGACCUCACAGGAUAUGCUGGACUUUGUCCAGCAGAAGGGUGAAAACAUGAGGAUCACCCAUGUAUGGUCUCCAAAUUUAAG | – | – | 191 | 12.7
GUCAGUCGAGGAUAUACGAUCGUGCUUCGGCACGUAAGAUCACAUGAGGAUCACCCAUGUAGAAGGCGACUGAC | 32.5 | 257 | – | –
AUAUCCUAGAUAGGAUAUACUGAGGUUGAAUGGGUAGAAGGAUCGUUAGGGAAGACUACAUGAGGAUCACCCAUGUUGUUUAUU | – | – | 116 | 92.9
